Laboratory results from ChEMBL document CHEMBL3352704, “Microwave-assisted synthesis of 3,5-disubstituted isoxazoles and evaluation of their anti-ageing activity” (2014).
Activity calls are given as the source filed them. No cut-off for these calls is given here.

Experiments:
Caenorhabditis elegans [1] = experiment: Antiaging activity in Caenorhabditis elegans Bristol isolate N2 assessed as lifespan at 10 uM; assay type: functional, organism-based
HLF1 [2] = experiment: Inhibition of H2O2-induced oxidative stress in human HLF1 cells assessed as increase in cell viability at 2 to 5 uM pretreated for 24 hrs followed by addition of 300 uM H2O2 for 2.5 hrs; assay type: functional, cell-based
Caenorhabditis elegans [3] = experiment: Antiaging activity in Caenorhabditis elegans Bristol isolate N2 assessed as lifespan; assay type: functional, organism-based
Summary of the method: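 C. elegans N2 hermaphrodites, egg-lay synchronized, moved at L4 (80-120 per condition) onto UV-killed OP50/NGM plates carrying compound in DMSO diluted in M9, or DMSO alone; 20 °C, new plates every 2 days, exposure lifelong. Day 1 adult = t0. Scored daily for touch-provoked movement and pharyngeal pumping until death. Kaplan–Meier curves, log-rank test; repeated at least twice.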

HLF1 [4] = experiment: Inhibition of H2O2-induced oxidative stress in human HLF1 cells assessed as cell viability at 5 uM pretreated for 24 hrs followed by addition of 300 uM H2O2 for 2.5 hrs; assay type: functional, cell-based
Summary of the method: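 HFL-1 embryonic lung fibroblasts in DMEM/10% FBS, fed about 16 h before assay; 10⁴ cells seeded, 24 h later given compound in DMSO or DMSO alone for 24 h. Then 300 μM H2O2 for 2.5 h with compound still present, PBS wash, 5-day recovery in complete medium. Cells counted in triplicate with a Coulter counter; at least two experiments.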

Caenorhabditis elegans [5] = experiment: Antiaging activity in Caenorhabditis elegans Bristol isolate N2 assessed as increase in lifespan at 1 uM (reference value: 15 +/- 0.85%); assay type: functional
Caenorhabditis elegans [6] = experiment: Antiaging activity in Caenorhabditis elegans Bristol isolate N2 assessed as increase in lifespan at 20 uM (reference value: 15 +/- 0.85%); assay type: functional
Caenorhabditis elegans [7] = experiment: Antiaging activity in Caenorhabditis elegans Bristol isolate N2 assessed as increase in lifespan at 10 uM (reference value: 15 +/- 0.85%); assay type: functional

Row | Structure (SMILES) | Activity (Caenorhabditis elegans [3]) | inhibition (HLF1 [4]) | further results
1 | O=c1c(O)c(-c2ccc(O)c(O)c2)oc2cc(O)cc(O)c12 | – | – | Activity (Caenorhabditis elegans [1]): inactive; Activity (HLF1 [2]): Active
2 | Oc1ccc(-c2cc(-c3ccccc3)on2)cc1 | inactive | inactive | –
3 | OCc1cc(-c2ccc(O)cc2)no1 | inactive | inactive | –
4 | CCCc1cc(-c2ccc(O)cc2)no1 | inactive | inactive | –
5 | COc1c(C)c(C)c2c(c1C)CCC(C)(COCc1cc(-c3ccc(O)cc3)no1)O2 (stereo unspecified) | inactive | inactive | –
6 | Cc1c(C)c2c(c(C)c1O)C=CC(C)(COCc1cc(-c3ccc(O)cc3)no1)O2 (stereo unspecified) | – | – | ILS at 1 µM (Caenorhabditis elegans [5]): 18%; Activity (HLF1 [2]): Active; ILS at 20 µM (Caenorhabditis elegans [6]): 20%; ILS at 10 µM (Caenorhabditis elegans [7]): 18%
7 | Cc1c(C)c2c(c(C)c1O)C=CC(C)(COCc1cc(-c3ccc(F)cc3)no1)O2 (stereo unspecified) | inactive | inactive | –
